Laboratory results taken from article PMC11589143 (Nature Communications, 2024).

What was measured:
[1] = tested on: HEK293T nuclear proteins (H4R3me2a interactors); assay: Proteome-wide photoaffinity capture, dimethyl labelling, LC-MS; type: binding, Homo sapiens; details: |log2 fold change| > 2, P < 0.05; vs peptide without pLeu
In short: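 HEK293T cells were lysed in RSB buffer and crude nuclei resuspended in crosslinking buffer (100 mM HEPES, 1.5 mM MgCl2, 150 mM KCl, pH 7.5). Nuclei received 100 µM biotinylated pLeu peptide in the dark, then 365 nm UV on ice. After washing and sonication, proteins were captured on streptavidin and washed stringently. Only proteins quantified in both replicates were kept, with two-tailed unpaired t-test P-values.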

His-tagged WT Mina53 = assay: In vitro demethylation, dot blotting, WT Mina53; type: biochemical; details: 2 h at 37 °C, cofactors
[2] = tested on: inactive mutant (H179Y/D181G/H240Y) of Mina53; assay: In vitro demethylation, dot blotting, inactive mutant Mina53; type: biochemical; details: 2 h at 37 °C, cofactors
[3] = molecular target: FITC-conjugated H4R3me2a peptide; assay: MST
His-tagged Mina53 = assay: Pulldown of synthetic H4R3 peptides with purified His-tagged Mina53; type: binding; details: H4R3 peptides with different R3 modifications
[4] = tested on: mutant Mina53 (D329A/D333A); assay: Microscale thermophoresis, mutant Mina53; type: binding; details: MST; D333A/D329A mutant vs WT; n=3 independent assays
In short: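 His-tagged Mina53 was titrated from 3 nM to 0.1 mM against 25 nM FITC-labelled H4R3me2a peptide. Mixtures were incubated 15 min in 30 mM Hepes, 150 mM NaCl, pH 7.5, then loaded into glass capillaries for microscale thermophoresis. KD was fitted from the thermophoresis response.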

[5] = tested on: catalytically inactive mutant Mina53; assay: LC-MS of in vitro demethylation products, mutant Mina53; type: biochemical; details: high-resolution MS
In short: (§1)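 Reaction mixtures were brought to 0.2% TFA and 2% acetonitrile (final) and desalted on C18 ZipTips (activated in 80% acetonitrile/0.1% TFA, equilibrated in 0.1% TFA). Separation was on an HSS T3 UPLC column with 0.1% formic acid in water versus acetonitrile/0.1% formic acid. Detection used positive-mode ESI TOF MS scanning 400-1500 m/z, and relative peptide abundance was compared.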

Mina53 = Mina53 (Homo sapiens, UniProt Q8IUF8); assay: Formaldehyde release assay; type: biochemical; details: AAPT (modified NASH), ex 355 nm / em 470 nm
Mina53, sequence (Q8IUF8 whole entry): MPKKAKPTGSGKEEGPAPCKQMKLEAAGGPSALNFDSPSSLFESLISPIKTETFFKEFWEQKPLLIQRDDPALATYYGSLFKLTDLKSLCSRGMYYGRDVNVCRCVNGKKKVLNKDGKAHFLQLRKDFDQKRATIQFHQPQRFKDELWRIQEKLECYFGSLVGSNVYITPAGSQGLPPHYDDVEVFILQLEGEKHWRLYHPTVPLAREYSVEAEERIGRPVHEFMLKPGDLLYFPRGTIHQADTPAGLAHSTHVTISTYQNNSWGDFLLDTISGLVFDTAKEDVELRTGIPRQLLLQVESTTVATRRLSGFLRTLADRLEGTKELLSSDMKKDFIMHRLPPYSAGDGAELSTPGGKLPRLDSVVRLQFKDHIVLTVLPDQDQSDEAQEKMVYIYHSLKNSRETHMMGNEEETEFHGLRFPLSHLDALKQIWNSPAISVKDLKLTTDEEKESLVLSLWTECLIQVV
In short: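 After the demethylation reaction, samples were TCA-precipitated and 1% Tris buffer was added. An equal volume of AAPT buffer was added to the supernatant and incubated 30 min at room temperature. Formaldehyde was quantified against a standard curve from serial dilutions of 37% formaldehyde. Km and kcat were fitted to the Michaelis-Menten equation.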

WT Mina53 = assay: LC-MS of in vitro demethylation products, WT Mina53; type: biochemical; details: high-resolution MS
In short: as §1

His-tagged Mina53 (Myc-induced nuclear antigen 53), wild type, sequence (Q8IUF8 whole entry): as above

pLeuGRme2aGKGGKGLGKGGAKKbio-NH2 [H4R3me2a-pLeu-biotin]
Enrichment of SND1, SMNDC1 and PRMT1 in pLeu-containing peptide sample [1]: enriched

APATGGV-Kme3-KPHRYRP(Biotin) [H3K36me3]
Dot-blot signal change with WT Mina53 (His-tagged WT Mina53): modestly decreased | Dot-blot signal change with mutant Mina53 [2]: not mutant Mina53

His-tagged Mina53 (Myc-induced nuclear antigen 53), wild type (from UniProt Q8IUF8 1-465) (enzyme)
Kd [3]: 27.6 µM

SGR(Me2s)GKGGKGLGKGGAKRHRKVGGK(Biotin) [H4R3me2s]
Amount of peptide pulled down by Mina53 (His-tagged Mina53): in the smallest amount

SGR(Me2a)GKGGKGLGKGGAKRHRKVGGK(Biotin) [H4R3me2a]
Binding affinity of mutant Mina53 [4]: drastic loss of binding | Peptide peak shift with mutant Mina53 [5]: not mutant Mina53 | Dot-blot signal change with WT Mina53 (His-tagged WT Mina53): drastically decreased | turn-over rate (kcat) (Mina53): 0.37 ± 0.08 s⁻¹ | Dot-blot signal change with mutant Mina53 [2]: not mutant Mina53 | Peptide peak shift (to mono-methylated peptide) (WT Mina53; WT Mina53): 14 Da

SGR(Me1)GKGGKGLGKGGAKRHRKVGGK(Biotin) [H4R3me1]
Dot-blot signal change with WT Mina53 (His-tagged WT Mina53): drastically decreased | Dot-blot signal change with mutant Mina53 [2]: not mutant Mina53 | Appearance of non-methylated peptide (WT Mina53; H4R3me1 peptide as substrate): modest non-methylated peptide appearance
